# Measured values gathered from unrelated publications.
# Each line is one published result; the experiments were not run side by side.
# F10 trypsin-like site: Coagulation factor X, trypsin-like site (F10, Homo sapiens, UniProt P00742)
# Ntsr1: Neurotensin receptor type 1 (Ntsr1, Rattus norvegicus, UniProt P20789)
# PCNA: Proliferating cell nuclear antigen (PCNA, Homo sapiens, UniProt P12004)
# ADRB2: Beta-2 adrenergic receptor (ADRB2, Homo sapiens, UniProt P07550)
# CYP1B1: Cytochrome P450 1B1 (CYP1B1, Homo sapiens, UniProt Q16678)
SMILES,target,test,conditions,endpoint,result
CCCCOc1ccc(C(=O)CCN2CCCCC2)cc1,"Histamine H3 receptor (HRH3, Homo sapiens, UniProt Q9Y5N1)","ligand displacement, radioligand",,IC50,3.89 µM
CC(C)(C)[C@H](NC(=O)[C@H](CCONC(=N)N)NC(=O)Cc1ccc(CN)cc1)C(=O)N[C@@H](CCONC(=N)N)C(=O)NCc1ccc(C(=N)N)cc1,F10 trypsin-like site,"enzyme activity, inhibitor",pH 8,Ki,47 µM
CCc1c(C(=O)N[C@H](C(=O)O)C2CCCCC2)nn(-c2ccnc3cc(Cl)ccc23)c1-c1c(OC)cccc1OC,Ntsr1,"calcium signal, antagonist, fluorescence",,Kb,> 10 µM
O=C(N[C@H]1COC(=O)[C@@H](NC(=O)c2cccc(O)c2[O-])COC(=O)[C@@H](NC(=O)c2cccc(O)c2[O-])COC1=O)c1cccc(O)c1[O-].[Fe+3],"Neutrophil gelatinase-associated lipocalin (LCN2, Homo sapiens, UniProt P80188, C107S)","binding, fluorescence",pH 7.4,Kd,0.00041 µM
NCC(O)c1ccc(O)c(O)c1F (centres unmarked),"Beta-2 adrenergic receptor (ADRB2, Homo sapiens, UniProt P07550, N293F)","ligand displacement, radioligand",cell membranes,Ki,216 µM
CC[C@H](C)[C@H](NC(=O)[C@H](CCCCN)NC(=O)[C@H](CO)NC(=O)[C@H](CC(=O)O)NC(=O)[C@H](CCCCN)NC(=O)[C@H](CCCCN)NC(=O)CNC(=O)[C@H](Cc1c[nH]cn1)NC(=O)[C@@H](N)CCC(N)=O)C(=O)N[C@H](C(=O)N[C@@H](C)C(=O)N[C@@H](Cc1c[nH]cn1)C(=O)N[C@@H](Cc1ccccc1)C(=O)N[C@@H](CCSC)C(=O)N[C@@H](CCCNC(=N)N)C(=O)N[C@@H](CC(C)C)C(=O)N1CCC[C@H]1C(=O)N[C@@H](CCCCN)C(=O)N[C@@H](C)C(=O)O)[C@@H](C)O,PCNA,"binding, ITC",pH 7.4,Kd,8.67 µM
COc1ccc(-c2cc(C(=O)N[C@H](C(=O)O)C3CCCCC3)nn2-c2ccnc3cc(Cl)ccc23)c(OC)c1,Ntsr1,"calcium signal, antagonist, fluorescence",,Kb,> 10 µM
CC(=O)N[C@@H](C)C(=O)N1CCC[C@H]1C(=O)N[C@@H](CC(C)C)C(=O)N[C@H](C(=O)N[C@@H](CCCNC(=N)N)C(=O)NCC(=O)N[C@@H](CO)C(=O)N[C@@H](CS)C(=O)N[C@@H](CCCNC(=N)N)C(=O)N[C@@H](CCCCN)C(=O)N[C@@H](CCCNC(=N)N)C(=O)N[C@@H](CC(N)=O)C(=O)N[C@@H](CCCNC(=N)N)C(=O)N[C@@H](CO)C(=O)N1CCC[C@H]1C(=O)N[C@@H](CCC(=O)O)C(=O)N[C@@H](CCCNC(=N)N)C(N)=O)[C@@H](C)O,"WD repeat-containing protein 5 (WDR5, Homo sapiens, UniProt P61964)","binding, ITC",pH 7,Kd,14.6 µM
CCOC(=O)C(CC)(CCCSCCOCCOCCNc1ccc([N+](=O)[O-])c2nonc12)NC(=O)c1ccc(C2CC2)c(Cc2ccc(F)cc2)n1 (racemic),"Cannabinoid receptor 2 (CNR2, Homo sapiens, UniProt P34972)","cAMP, agonist",,EC50,0.0047 µM
O=C(CCCCCCNC(=O)c1cnc(N(c2ccccc2)c2ccccc2)nc1)NO,"Polyamine deacetylase HDAC10 (HDAC10, Homo sapiens, UniProt Q969S8)","enzyme activity, inhibitor, fluorescence",,IC50,0.466 µM
CC[C@H](C)[C@H](NC(=O)[C@H](C)NC(=O)[C@H](CO)NC(=O)[C@H](CC(=O)O)NC(=O)[C@H](CCCCN)NC(=O)[C@H](CCCCN)NC(=O)CNC(=O)[C@H](Cc1c[nH]cn1)NC(=O)[C@@H](N)CCC(N)=O)C(=O)N[C@H](C(=O)N[C@@H](CC(=O)O)C(=O)N[C@@H](Cc1c[nH]cn1)C(=O)N[C@@H](Cc1ccccc1)C(=O)N[C@@H](CCSC)C(=O)N[C@@H](CCCNC(=N)N)C(=O)N[C@@H](CC(C)C)C(=O)N1CCC[C@H]1C(=O)N[C@@H](CCCCN)C(=O)N[C@@H](C)C(=O)O)[C@@H](C)O,PCNA,"binding, ITC",pH 7.4,Kd,24.9 µM
C[C@H](N)Cn1ncc2ccc3c(c21)CCCO3,ADRB2,"ligand displacement, radioligand",,IC50,0.48 µM
CC(C)=CCc1c(O)cc2c(c1O)C(=O)C[C@@H](c1ccc(O)cc1)O2,CYP1B1,"enzyme activity, inhibitor, fluorescence","15 min, pH 7.4",Ki,0.23 µM
CC(C)(C)[C@H](NC(=O)[C@H](CCCNC(=N)N)NC(=O)Cc1ccc(CN)cc1)C(=O)N[C@@H](CCONC(=N)N)C(=O)NCc1ccc(C(=N)N)cc1,F10 trypsin-like site,"enzyme activity, inhibitor",pH 8,Ki,28 µM
CN1[C@@H]2C[C@@H](OC(=O)[C@H](CO)c3ccccc3)C[C@H]1[C@@H]1O[C@@H]12,"Ileal sodium/bile acid cotransporter (SLC10A2, Homo sapiens, UniProt Q12908)","transporter uptake, inhibitor",,Ki,6450 µM
CC[C@H](C)[C@H](NC(=O)[C@H](CCCCNC(C)=O)NC(=O)[C@H](CO)NC(=O)[C@H](CC(=O)O)NC(=O)[C@H](CCCCN)NC(=O)[C@H](CCCCN)NC(=O)CNC(=O)[C@H](Cc1c[nH]cn1)NC(=O)[C@@H](N)CCC(N)=O)C(=O)N[C@H](C(=O)N[C@@H](CC(=O)O)C(=O)N[C@@H](Cc1c[nH]cn1)C(=O)N[C@@H](Cc1ccccc1)C(=O)N[C@@H](CCSC)C(=O)N[C@@H](CCCNC(=N)N)C(=O)N[C@@H](CC(C)C)C(=O)N1CCC[C@H]1C(=O)N[C@@H](CCCCN)C(=O)N[C@@H](C)C(=O)O)[C@@H](C)O,PCNA,"binding, ITC",pH 7.4,Kd,6.14 µM
CC(C)(C)[C@H](NC(=O)[C@H](CCCNC(=N)N)NC(=O)Cc1ccc(CNC(=N)N)cc1)C(=O)N[C@@H](CCONC(=N)N)C(=O)NCc1ccc(C(=N)N)cc1,F10 trypsin-like site,"enzyme activity, inhibitor",pH 8,Ki,15 µM
NCC(O)c1ccc(O)cc1 (centres unmarked),ADRB2,"ligand displacement, radioligand",cell membranes,IC50,73.7 µM
COc1cccc(OC)c1-c1cc(C(=O)NC2(C(=O)O)CCCCC2)nn1-c1ccc(F)cc1,Ntsr1,"calcium signal, antagonist, fluorescence",,Kb,> 10 µM
CC[C@H](C)[C@H](NC(=O)[C@H](CCCCN)NC(=O)[C@H](CO)NC(=O)[C@H](CC(=O)O)NC(=O)[C@H](CCCCN)NC(=O)[C@H](CCCCN)NC(=O)CNC(=O)[C@H](Cc1c[nH]cn1)NC(=O)[C@@H](N)CCC(N)=O)C(=O)N[C@H](C(=O)N[C@@H](CC(=O)O)C(=O)N[C@@H](Cc1c[nH]cn1)C(=O)N[C@@H](Cc1ccccc1)C(=O)N[C@@H](CCSC)C(=O)N[C@@H](CCCNC(=N)N)C(=O)N[C@@H](CC(C)C)C(=O)N1CCC[C@H]1C(=O)N[C@@H](CCCCN)C(=O)N[C@@H](C)C(=O)O)[C@@H](C)O,PCNA,"binding, ITC",pH 7.4,Kd,3.28 µM
NCC(O)c1cc(O)c(O)cc1F (centres unmarked),"Beta-2 adrenergic receptor (ADRB2, Homo sapiens, UniProt P07550, N293A)","ligand displacement, radioligand",cell membranes,Ki,5450 µM
CCC#CCOc1ccc(S(=O)(=O)CC2CS2)cc1 (racemic),"72 kDa type IV collagenase (MMP2, Homo sapiens, UniProt P08253)","enzyme activity, inhibitor, fluorescence",,IC50,14 µM
CC[C@H](C)[C@H](NC(=O)[C@H](CCCCN)NC(=O)[C@H](CO)NC(=O)[C@H](CC(=O)O)NC(=O)[C@H](CCCCN)NC(=O)[C@H](CCCCN)NC(=O)CNC(=O)[C@H](Cc1c[nH]cn1)NC(=O)[C@@H](N)CCC(N)=O)C(=O)N[C@H](C(=O)N[C@@H](CC(=O)O)C(=O)N[C@@H](Cc1c[nH]cn1)C(=O)N[C@@H](Cc1ccccc1)C(=O)N[C@@H](C)C(=O)N[C@@H](CCCNC(=N)N)C(=O)N[C@@H](CC(C)C)C(=O)N1CCC[C@H]1C(=O)N[C@@H](CCCCN)C(=O)N[C@@H](C)C(=O)O)[C@@H](C)O,PCNA,"binding, ITC",pH 7.4,Kd,1.65 µM
c1ccc2c(c1)ccc1ccc3ccccc3c12,CYP1B1,"binding, absorbance",pH 7.4,Kd,2.5 µM
CC[C@H](C)[C@H](NC(=O)[C@H](CCCNC(=N)N)NC(=O)[C@H](CO)NC(=O)[C@H](CC(=O)O)NC(=O)[C@H](CCCCN)NC(=O)[C@H](CCCCN)NC(=O)CNC(=O)[C@H](Cc1c[nH]cn1)NC(=O)[C@@H](N)CCC(N)=O)C(=O)N[C@H](C(=O)N[C@@H](CC(=O)O)C(=O)N[C@@H](Cc1c[nH]cn1)C(=O)N[C@@H](Cc1ccccc1)C(=O)N[C@@H](CCSC)C(=O)N[C@@H](CCCNC(=N)N)C(=O)N[C@@H](CC(C)C)C(=O)N1CCC[C@H]1C(=O)N[C@@H](CCCCN)C(=O)N[C@@H](C)C(=O)O)[C@@H](C)O,PCNA,"binding, ITC",pH 7.4,Kd,6.67 µM
FC(F)(F)c1ccc2c(c1)[C@@H]1CNC[C@H]2C1,"Neuronal acetylcholine receptor subunit alpha-7 (CHRNA7, Homo sapiens, UniProt P36544)",cell-free assay,,Ki,> 0.3 µM
